Assay outcomes from PubChem.
An excerpt weighted towards active compounds, which were near 2% of everything screened.
NR2E3 ag-1 = NR2E3 agonists in two-hybrid cells, primary screen, cell-based, luminescence, CHO-S, Gal4-NCOR/VP16-NR2E3; Photoreceptor-specific nuclear receptor (Homo sapiens), Q9Y5X4; luciferase; inhibition of corepressor binding, % at 3.98 µM; actives 0.35% (n = 360,000); AID 602229, 2012;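 active = inhibition above the mean of all tested compounds plus 3 SD, cut at about 70% in these data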;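 also: 0% = DMSO with NR2E3 transfected cells and 100% = cells lacking NR2E3 construct; higher means lower luciferase signal from less NR2E3 corepressor binding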
Target sequence (Q9Y5X4 whole entry, looked up, the tested form may be a part): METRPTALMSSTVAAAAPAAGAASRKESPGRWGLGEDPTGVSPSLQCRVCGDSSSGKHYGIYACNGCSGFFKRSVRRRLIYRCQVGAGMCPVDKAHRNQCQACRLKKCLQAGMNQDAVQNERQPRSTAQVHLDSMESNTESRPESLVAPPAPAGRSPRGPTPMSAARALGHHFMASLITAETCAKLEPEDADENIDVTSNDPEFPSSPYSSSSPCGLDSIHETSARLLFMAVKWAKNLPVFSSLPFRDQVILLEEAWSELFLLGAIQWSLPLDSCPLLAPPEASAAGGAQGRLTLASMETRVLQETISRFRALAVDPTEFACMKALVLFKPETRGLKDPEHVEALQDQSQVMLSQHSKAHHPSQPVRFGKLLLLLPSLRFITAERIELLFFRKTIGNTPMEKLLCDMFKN
NR2E3 ag-2 = inhibitors of NR2E3-RetCOR corepressor binding, primary screen, NR2E3 agonist project, biochemical, TR-FRET, GST-NR2E3, biotin-RetCOR; 1536-well; actives 0.12% (n = 320,000); Photoreceptor-specific nuclear receptor (Homo sapiens), Q9Y5X4; inhibition of corepressor binding, % at 4.78 µM;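 active = percent inhibition above the cutoff of mean plus 3 SD of all tested compounds, set per screening campaign, cut at about 20% in these data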;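 also: 0% = DMSO wells and 100% = biotin wells as full block of FRET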
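System: GST-NR2E3 and biotin-RetCOR proteins; probe or stimulus: 7 nM biotin-RetCOR; doses: compound at 4.8 µM, single dose; schedule: Compound–protein incubation for 5 h at 4 °C; detection: time-resolved FRET; read-out: percent inhibition; controls: biotin wells as high control, 0.6% DMSO wells as low control; format: 1536-well plates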
T cell modulator = modulators of CD8 T cell-vesicle binding, primary screen, mouse 2C CD8+ T cells, flow cytometry; 2C CD8+ T cell-vesicle binding; stronger effect = lower value; response (vesicle binding), % at 7 µM; actives 0.068% (n = 330,000);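 active = response, share of CD8 T cells binding vesicles, and their 90th percentile fluorescence all below set limits, cut at about 80% in these data, passing the limit was not always enough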;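 also: values below 100% mean blocked vesicle binding to the CD8+ T cells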
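Incubation: binding step 1.5 h, 37 °C, antibody labelling 20 min, ice; system: murine 2C transgenic CD8+ T lymphocytes; technique: cytometric PE anti-B7-1 and Alexa647 anti-CD8 signals after 1% paraformaldehyde fixation; also added: QL9-charged Drosophila Ld/ICAM-1/B7-1 vesicles; control set: naked versus QL9-loaded vesicles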
Myeloid diff 2 = induction of myeloid progenitor differentiation, primary screen, cell-based, flow cytometry, MLPCN library | actives 1% (n = 360,000) | calls only at 10 µM | ER-HoxA9 myeloid progenitors, lysozyme-GFP differentiation;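 active = normalized GFP-positive differentiation at or above the plate's own cutoff, the solvent-only control mean plus 3 SD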;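 also: cells exposed to compound for four days before flow analysis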
FXN GAA850 act = FXN promoter activators, primary screen, cell-based, luciferase luminescence, HEK293 lucGAA850 | activation, % at 6 µM | actives 0.56% (n = 360,000) | AID 540364, 2011 | HEK293 lucGAA850 FXN promoter luciferase reporter, 24 h; percent of 10 µM SAHA response;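 active = activation above the average of all compounds screened plus 3 SD, cutoff fixed separately per campaign, cut at about 7.5% in these data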;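 also: 0% = DMSO wells and 100% = 10 µM SAHA wells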
* hit, by the source's call; i = inactive; u = inconclusive; x = not tested or not shown; + = active, no number.

SMILES	NR2E3 ag-1	NR2E3 ag-2	T cell modulator	Myeloid diff 2	FXN GAA850 act
Cc1cc(C)nc(-n2nc(C)cc2NC(=O)CN2CCC(C)CC2)n1	-8	-2	455	+	1
NC(=O)CSCc1nc2ccccc2s1	-35	3	192	i	1
COc1ccccc1NC(=O)C(=O)N/N=C/c1ccc([N+](=O)[O-])s1	-19	x	x	+	1
CN(C)S(=O)(=O)c1ccc2nc(NC(=O)c3cccnc3)sc2c1	-65	-2	201	i	3
O=C(C(Br)=Cc1ccccc1)c1ccccc1	26	x	x	u	-14
COc1ccc(OC)c(C2=Nn3c(nnc3C3CCCCC3)SC2)c1	14	1	298	i	2
Cc1sc2nc(C3CC3)nc(SCC(=O)N3c4ccccc4CC3C)c2c1C (stereo not given)	8	2	522	+	-1
Cc1c(Cc2ccccc2)c(=O)oc2c(C)c(OCc3nn[nH]n3)ccc12	-12	5	569	i	-2
O=C(COC(=O)C1CC2C=CC1C2)NCc1ccc(F)cc1 (stereo not given)	-17	-1	55*	i	1
N#CC(C#N)=C1C=C2C=C(N3CCCCCC3)CCC2CC1 (stereo not given)	-16	x	x	i	3
O=C1NC(c2ccccc2)=C(c2nc3ccccc3s2)C(c2ccc(O)cc2)N1 (stereo not given)	0	2	501	+	1
O=C1C2CCCN2C(c2ccccc2)N1c1ccc(Cl)cc1 (stereo not given)	-8	6	176	+	-3
CCOc1[nH]n(-c2ccccc2)c(=O)c1C=Nc1ccc(Cl)cc1	-6	2	653	i	-3
O=C(c1ccco1)N1CCN(c2ncnc3scc(-c4cccs4)c23)CC1	-34	-1	290	+	2
Cc1ccc2[nH]cc(CCNC(=O)/C=C/c3ccco3)c2c1	-26	-1	78*	i	0
COc1ccc(C2=CC3=C(Br)C(=O)C(C)(OC(=O)c4ccco4)C(=O)C3=CO2)cc1 (stereo not given)	-10	-10	776	+	0
COc1cccc(/C=N/NC(=S)NC2CC3CCC2C3)c1OC (stereo not given)	-19	3	i	i	1
Cc1sc2ncnc(Nc3ccccc3)c2c1C	8	2	79	i	-1
O=C(CNC(=O)c1ccccc1F)NNC(=O)c1ccccc1O	-14	-2	465	+	2
COc1ccc(CCNC(=O)c2cc(C3CC3)nc3c2cnn3C(C)C)cc1OC	-2	0	513	+	0
COc1cccc(CN2CC(C(=O)NCCc3cn4cccnc4n3)CCC2=O)c1 (stereo not given)	-27	x	x	i	1
CSc1ccccc1OCc1cc(C(=O)N2CCN3CCCC3C2)no1 (stereo not given)	-43	1	786	i	1
CN(C)CCNC(=O)c1coc(=O)c(Br)c1	-9	-3	190	i	3
COc1ccc(-n2c(SCC(=O)Nc3ccccc3)nnc2-c2ccc(NS(=O)(=O)c3ccc(C)cc3)cc2)cc1	-3	0	666	i	1
O=C(Cc1ccc([N+](=O)[O-])cc1)N/N=C/c1ccc([N+](=O)[O-])o1	-8	-1	244	+	0
SMILES	NR2E3 ag-1	NR2E3 ag-2	T cell modulator	Myeloid diff 2	FXN GAA850 act
CC(=O)Nc1ccc(NC(=O)COC(=O)C2(c3ccc(Cl)cc3)CCCC2)cc1	-25	0	287	i	-2
COc1ccccc1NC(=S)NC1CCCC1	4	2	443	i	-1
OC(CNCCc1ccc(C(F)(F)F)cc1)COC(c1ccccc1)c1ccccc1 (stereo not given)	-8	-3	201	i	-1
Cc1c(N=C/C=C2\N(C)c3ccccc3C2(C)C)c(=O)n(-c2ccccc2)n1C	13	4	305	i	0
Cc1[nH]c2ccccc2c1/C=N/Nc1ccccc1[N+](=O)[O-]	-45	1	231	i	5
Cc1cccc(COCCN2CCN(S(=O)(=O)c3ccccc3)CCC2=O)c1	5	2	349	+	0
COC(=O)c1ccc2c(=O)[nH]c(CSc3nc(C)cs3)nc2c1	-22	5	308	i	3
CCCn1c(N)c(N(CCOC)C(=O)c2ccc(S(=O)(=O)N3CCOCC3)cc2)c(=O)[nH]c1=O	-33	x	x	i	1
Cc1c(C)n(CC(O)CN2CCCCC2)c2ccccc12 (stereo not given)	13	2	195	i	2
CN1CCN(C2=CC3=CC(=C(C#N)C#N)CCC3CC2)CC1 (stereo not given)	-14	x	x	+	-1
Cc1ccc(S(=O)(=O)NC(=O)C2(C)CCN2C(=O)c2ccc(C(F)(F)F)nc2C)cc1 (stereo not given)	-25	x	x	i	1
O=C(Nc1cccnc1)c1ccc(COc2cc(Cl)ccc2Cl)o1	-106	2	100	i	-1
CCCOc1cc(N)ccc1C(=O)OCCN(CC)CC	-3	-2	335	i	-1
CN1C(=O)Cc2cc(S(=O)(=O)N3CCN(c4cccc(Cl)c4)CC3)ccc21	0	2	445	i	0
CC(C)Cn1c(/C=N/Nc2nc3ccccc3[nH]2)nc2ccccc21	1	x	x	+	4
CC(=O)Nc1cc(OC(C)=O)c2nonc2c1OC(C)=O	13	39*	351	i	1
Cc1nc(NCCN2CCOCC2)c2oc3ccccc3c2n1	-12	-1	423	i	-3
Cn1cc(S(=O)(=O)NC[C@H]2O[C@@H](n3cnc4c(N)ncnc43)[C@H](O)[C@@H]2O)cn1	8	x	x	+	0
Clc1ccc(OCc2nc(-c3ccccn3)no2)c(Br)c1	-186	1	579	i	-2
C=CCn1c(C)cc(-c2csc(NC)n2)c1C	6	x	x	+	2
CC(C)n1cc(-c2nc(C(=O)NN)cs2)c(=O)n(Cc2ccccc2)c1=O	-27	1	114	+	1
C=CCN1C(=O)/C(=C\C=C2\N(C)c3ccccc3C2(C)C)SC1=S	-33	1	770	+	0
COc1ccc(CNc2ncnc3sccc23)cc1OC	80*	2	i	i	-1
Cc1[nH]c2ccccc2c1C(=O)NS(=O)(=O)Nc1ccc(F)cc1	-4	-1	166	+	0
